Measured values as given in paper PMC4889517 (Nanomedicine : nanotechnology, biology, and medicine, 2016).
Entries after “also recorded” stand apart in the source; their conditions may differ.

Experiments:
[1] = Body weight of tumor bearing mice; assay type: in vivo, athymic nude mice; details: 5 mg/kg i.p., 2 days/week, after 25 days
Procedure, shortened: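 Athymic nude mice carried SC PC-3 xenografts and were dosed i.p. twice weekly from day 7. Groups were free or liposomal test compound at 5 mg/kg, DMSO, or empty liposomes. Body weight was recorded on day 25 after implantation, which was day 18 of treatment. Mean ± SEM.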

[2] = test system: human prostate cancer PC-3, LNCaP and DU-145 cells; assay: MTT staining cytotoxicity in prostate cancer cell lines; assay type: cell-based; details: concentrations of 5-30 μM; 24, 48, 72 hrs
[3] = test system: prostate tumor xenograft; details: daily administration ref 8; cited from earlier work
[4] = test system: PC-3 cells; assay: Annexin V and PI staining by flow cytometry; assay type: cell-based, human; details: PC-3, 48 hr; free IPA-3 20-30 μM
Procedure, shortened: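 PC-3 cells (F12K, 10% FBS, 37°C, 5% CO₂) were grown 24 h, then exposed to free test compound, liposomal test compound or empty liposomes. After treatment they were PBS-washed twice and stained for 10 min with annexin V-FITC and PI in HEPES binding buffer (140 mM NaCl, 1.8 mM CaCl2, pH 7.4). Cells were washed three times, scraped off, and 10,000 events counted by flow cytometry. Mean ± SEM of percent stained cells.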

[5] = test system: PC-3 cell tumor xenografts; assay: In vivo prostate tumor xenograft growth; design: species or system athymic nude mice; details: 5 mg/kg i.p., 2 days/week from day 7 to day 25
Procedure, shortened: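 Male athymic nude mice, 6-8 weeks old (n = 5-6), received 3 million PC-3 cells in sterile saline SC. From day 7, dosing was i.p. twice weekly: free or sterically stabilized liposomal test compound at 5 mg/kg, with DMSO or empty liposome controls. Calipers were used on days 7, 14, 21 and 25, with volume = ½[length × width²]. Tumors were excised and weighed on day 25.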

[6] = free form, rapid metabolism ref 10; cited from earlier work
[7] = test system: PC-3 cell tumor xenografts; assay: TUNEL assay of apoptosis in tumor xenograft sections; assay type: in vivo, athymic nude mice; details: 5 mg/kg i.p., 2 days/week, day 25
Procedure, shortened: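 PC-3 xenografts were collected on day 25, after 18 days of i.p. dosing twice weekly at 5 mg/kg, with DMSO and empty liposome controls. Frozen sections were fixed in 2% paraformaldehyde (4°C, 30 min) and permeabilized in ethanol:acetic acid 2:1. They were labeled with fluorescein-12-dUTP by terminal deoxynucleotidyl transferase and counterstained with DAPI. TUNEL-positive cells were counted by fluorescence microscopy (n = 4).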

[8] = test system: LNCaP cells; assay: MTT staining cytotoxicity, LNCaP; assay type: cell-based, human; details: read-out: IC50 (MTT)
Procedure, shortened: (§1)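 Cells were seeded at 5 × 10⁴ cells/ml (DU-145 in EMEM, LNCaP in RPMI, 10% FBS) and allowed to attach for 24 h. Free test compound was given at 1.56–50 μM, with DMSO and empty liposome controls, for 24, 48 or 72 h. MTT (0.25 mg/ml final) was added for 2 h at 37°C, formazan dissolved in DMSO, and absorbance read at 590 nm. IC50 came from the concentration-effect curve. Triplicates, n = 3.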

[9] = test system: DU-145 cells; assay: MTT staining cytotoxicity, DU-145; assay type: cell-based, human
Procedure, shortened: as §1

[10] = test system: MDA-231; assay: MTT staining cytotoxicity, MDA-231; assay type: cell-based, human; details: read-out: IC50 (MTT)
[11] = test system: MCF-7; assay: MTT staining cytotoxicity, MCF-7; assay type: cell-based, human; details: read-out: IC50 (MTT)

For `Oc1ccc2ccccc2c1SSc1c(O)ccc2ccccc12` [IPA-3], the “effect on body weight of mice” value [1] is given as “no significant effect”, the “effect on MTT staining” value [2] is given as “concentration- and time-dependent decreases in MTT staining” and the “prostate tumor xenograft growth” value [3] is given as “reduced”. For the same compound, the “percent cells staining positive for annexin V alone” value [4] was “significantly increased”, the “percent cells staining positive for both annexin V and PI” value [4] was “significantly increased” and the “PC-3 cell tumor xenograft growth” value [5] was “ineffective; also recorded: did not have a significant effect”. The half-life in vivo [6] was “very short”, the “number of apoptotic (TUNEL positive) cells per field compared to control groups” value [7] was “significant increases” and the IC50 [8] was 10 µM. For the same compound, the “susceptibility to toxicity (MTT staining)” value ([9]; DU-145 compared to PC-3 and LNCaP cells) was “less susceptible”, the IC50 ([9]; read-out: IC50 (MTT), DU-145) was ~32 µM and the IC50 [10] was 8 µM. The IC50 [11] was 25 µM.
